# Compound activity (PubChem BioAssay)
# Most compounds without a hit are left out; they make up all but 3.7% or so of the library.
# Myeloid diff 2 = promotes myeloid progenitor differentiation; ER-HoxA9 myeloid progenitors, lysozyme-GFP differentiation, flow cytometry; calls only at 10 µM; 360,000 compounds, 1% hits; AID 624256;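 active = normalized GFP-positive differentiation at or above the plate's own cutoff, the solvent-only control mean plus 3 SD; inconclusive = no clear call, values can overlap the other calls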;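 also: cells exposed to compound for four days before flow analysis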
# Granule exo inh = blocks lytic granule exocytosis; TALL-104 LAMP-1 surface exposure, flow cytometry; cells stimulated with thapsigargin and PMA; inhibition, % at 10 µM; 360,000 compounds, 0.66% hits; AID 651702;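 active = inhibition above about 55%, limit read from the data; inconclusive = no clear call, values can overlap the other calls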
# MC4R antagonist = human MC4R antagonism in cAMP assay; P32245; MC4R-expressing cells, MTII-stimulated cAMP, LANCE TR-FRET; inhibition, % at 6.5 µM; 360,000 compounds, 0.48% hits;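 active = inhibition above its plate's cutoff, the mean of tested wells on that plate plus 3 SD, cut at about 29% in these data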;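 also: 0% = Melanotan II alone and 100% = Melanotan II plus saturating MCL0020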
# Target sequence (P32245 whole entry, looked up): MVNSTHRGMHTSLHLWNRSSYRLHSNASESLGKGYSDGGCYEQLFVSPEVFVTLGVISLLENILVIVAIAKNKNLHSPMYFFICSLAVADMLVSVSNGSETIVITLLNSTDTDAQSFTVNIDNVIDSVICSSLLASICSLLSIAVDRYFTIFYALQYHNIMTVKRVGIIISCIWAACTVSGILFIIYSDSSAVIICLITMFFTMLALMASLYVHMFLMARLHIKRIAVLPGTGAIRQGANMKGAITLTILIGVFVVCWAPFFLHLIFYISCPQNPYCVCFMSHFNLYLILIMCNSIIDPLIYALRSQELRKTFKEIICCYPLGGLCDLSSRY
#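 Assay system: human MC4R-expressing U2OS cells; reagent: Melanotan II stimulation of cells; dosing: 6.5 µM single dose; timing: compound 30 min, challenge 1 h, detection 1 h; signal: TR-FRET cAMP assay; replicates: one well per compound, no replicates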
# MC4R ag barr = agonists of human melanocortin 4 receptor (MC4R) beta-arrestin; activation, % at 8.9 µM; AID 540308; P32245; 360,000 compounds, 0.98% hits; U2OS MC4R beta-arrestin complementation, luminescence; percent of melanotan II response, DMSO zero;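 active = activation above a per-plate cutoff, the mean activation of sample wells on that plate plus 3 SD, cut at about 8% in these data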
# EBI2 block = antagonists of human EBI2 receptor; P32249; EBI2 beta-arrestin recruitment, luminescence, 7a,25-OHC stimulated; inhibition, % at 5 µM; 360,000 compounds, 0.81% hits; AID 651636; in the data active = inhibition above about 38%;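 also: enzyme fragment complementation signal reports receptor beta-arrestin coupling in cells; 0% = agonist plus DMSO wells and 100% = wells without agonist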
# Target sequence (P32249 whole entry, looked up, the tested form may be a part): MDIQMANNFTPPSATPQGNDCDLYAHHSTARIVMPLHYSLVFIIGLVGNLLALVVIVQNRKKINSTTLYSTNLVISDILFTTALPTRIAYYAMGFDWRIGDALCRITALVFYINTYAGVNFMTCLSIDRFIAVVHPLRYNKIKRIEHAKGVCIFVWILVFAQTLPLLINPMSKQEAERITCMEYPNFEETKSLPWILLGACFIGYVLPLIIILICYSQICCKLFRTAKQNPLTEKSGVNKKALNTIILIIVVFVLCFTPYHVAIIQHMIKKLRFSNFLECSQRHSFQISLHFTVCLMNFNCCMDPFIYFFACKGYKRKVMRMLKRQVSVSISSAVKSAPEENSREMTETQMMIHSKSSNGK
# EBI2 antag conf = confirmation of human EBI2 receptor antagonists; shares compounds with EBI2 block; EBI2 beta-arrestin luminescence, 7a,25-OHC antagonism; inhibition, % at 5 µM; 2,400 compounds, 29% hits; AID 651997;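 active = inhibition of at least 50%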
# EBI2 ag = EBI2 agonism counter-screen; shares compounds with EBI2 block; EBI2-expressing cells, agonist mode, luminescence, 60 min; 0% vehicle, 100% 7α,25-dihydroxycholesterol control; activation, % at 5 µM; 2,400 tested, under 10 active;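 active = activation of at least 50%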
# bGal counter = inhibits E. coli beta-galactosidase, counter-screen for EBI2 antagonists; AID 652176; purified beta-galactosidase, luminescent Galacton Star, 15 min; inhibition, % at 5 µM; shares compounds with EBI2 block; 2,400 compounds, 1% hits;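 active = replicate-average signal at least 3 plate SD below neutral wells, shown as high inhibition, flagging enzyme-inhibiting false positives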;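 also: 0% = DMSO wells with enzyme and 100% = wells lacking enzyme; higher means stronger loss of beta-gal luminescence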
# * = called active by the depositor; i = inactive; ? = inconclusive; . = not tested or not shown.
SMILES,Myeloid diff 2,Granule exo inh,MC4R antagonist,MC4R ag barr,EBI2 block,EBI2 antag conf,EBI2 ag,bGal counter
COc1ccc(C(=O)NC(=S)Nc2cc3oc4ccccc4c3cc2OC)cc1,i,-4.9,8.5,3.3,48.3*,36.1,0.4,8.2
N#Cc1ccc(OCC(O)CN2CCN(C(c3ccccc3)c3ccccc3)CC2)cc1 (stereo not given),i,9.3,-3.8,2.7,88.6*,58.9*,-0.9,-11.0
CCc1cccc2c1NC(=O)C21OCCO1,i,-5.9,-5.9,-1.0,0.4,.,.,.
COc1ccccc1C(=O)N1CCN(C(=O)c2oc3c(C)c(C)ccc3c2C)CC1,i,3.0,7.1,0.6,51.3*,43.3,0.1,-20.0
O=C1CC(c2ccc(F)cc2)CC2=C1C=Nc1ccccc1N2 (stereo not given),i,0.2,7.3,0.0,80.6*,43.3,1.0,6.8
O=C(O)CCC(=O)NNc1ccccc1[N+](=O)[O-],i,5.8,5.6,-0.3,-19.6,.,.,.
COc1cccc(N2CCN(c3nc(-c4ccccc4C)cc(=O)[nH]3)CC2)c1,i,-2.9,-3.6,0.6,-8.5,.,.,.
Cc1onc(-c2ccccc2Cl)c1C(=O)NCc1ccccc1,i,-5.2,5.5,-0.5,-8.1,.,.,.
CC12CCC(=O)N1C(C(=O)OCc1c(Cl)cccc1Cl)CS2 (stereo not given),i,16.5,9.0,-0.2,-0.9,.,.,.
COc1cc(NC(=S)Nc2cccc(Cl)c2Cl)c(OC)cc1Cl,i,-6.3,1.2,-1.5,1.3,.,.,.
CCc1ccc2oc(C(=O)N3CCN(c4ccccc4OC)CC3)cc(=O)c2c1,i,11.7,-10.9,-1.7,91.0*,84.0*,-1.2,-14.4
COc1ccc(C(=O)N2CCN(c3ccc(C)cc3C)CC2)cc1OC,i,-2.5,7.8,-0.1,78.2*,53.2*,0.8,8.9
O=c1c2ccccc2n2c(-c3ccc(C(F)(F)F)cc3)nnc2n1Cc1ccccc1,i,-4.9,14.8,-1.0,47.4*,22.2,-1.2,-10.5
O=C(c1cc(Br)ccc1Cl)N1CCN(c2ccccn2)CC1,i,-26.2,2.6,-1.6,5.6,.,.,.
CCc1ccc2oc(C(=O)N3CCN(c4ccc(OC)cc4)CC3)cc(=O)c2c1,i,6.3,0.9,0.2,91.2*,83.2*,2.8,3.3
Cc1ccc(CNC(=O)C2CCN(S(=O)(=O)c3ccc4c(c3)OCCCO4)CC2)cc1,i,-3.0,9.9,0.3,78.8*,66.9*,1.8,8.3
COc1ccc(OC)c(NC(=O)NCCc2cccc(Cl)c2)c1,i,-1.6,9.8,0.4,6.6,.,.,.
COc1ccccc1N/C=C/c1onc(C)c1[N+](=O)[O-],i,-2.4,-8.1,-1.8,11.3,.,.,.
O=C(CNC(=O)c1ccncc1)Nc1ccc(F)c(F)c1,?,-2.5,3.4,3.3,1.6,.,.,.
COc1ccc(OCc2nc3c4c(ncn3n2)-c2ccccc2CC42CCCC2)cc1,i,-2.0,18.3,-1.8,55.4*,18.6,2.6,5.7
CN1OC[C@@H]2CN(S(=O)(=O)c3cccc4ccccc34)[C@H](c3ccc(-c4cccnc4)cc3)C[C@@H]21,i,6.1,3.6,1.5,5.7,.,.,.
Cc1nn(C2CCS(=O)(=O)C2)c(Cl)c1/C=C/C(=O)OCC(N)=O (stereo not given),i,-0.7,-1.5,-1.7,7.0,.,.,.
Cc1nc2ccccc2c2oc(C(=O)N3CCN(C4CCCCC4)CC3)cc12,i,0.4,4.5,-0.5,86.9*,76.7*,1.2,3.1
COC(=O)C1CCN(C(=O)/C=C/c2ccc3c(c2)OCO3)CC1,i,-2.1,-1.6,-0.4,57.4*,39.1,-0.6,-9.3
Cc1ccc(N2CCN(c3ccc(C)cc3)C2c2cccnc2)cc1,i,-3.7,11.0,-0.2,68.2*,28.2,-0.4,-11.8
SMILES,Myeloid diff 2,Granule exo inh,MC4R antagonist,MC4R ag barr,EBI2 block,EBI2 antag conf,EBI2 ag,bGal counter
CC(=O)Nc1ccc(S(=O)(=O)N/N=C/c2ccc(C)s2)cc1,i,-6.1,18.5,-0.5,1.8,.,.,.
Cc1cccc(-c2noc(CN(C(=O)c3c(-c4ccccc4Cl)noc3C)C(C)C)n2)c1,i,3.5,7.9,0.4,14.5,.,.,.
O=C(c1cc2cc(F)ccc2[nH]1)N1CCC(Cc2ccccc2)CC1,i,51.7,8.9,-1.4,87.5*,63.2*,0.6,5.9
CC(C)(C)c1ccc(OCCC(=O)NNC(=O)c2ccccc2)cc1,i,-2.2,1.5,-2.1,-17.5,.,.,.
O=C(c1ccc(F)cc1F)N1CCN(c2ncccn2)CC1,i,1.2,5.5,2.4,-5.0,.,.,.
CC1=C(C(=O)N(C(C)C)C(C)C)CC(CC(=O)NC2CCCCC2)C(=O)N1Cc1ccc(F)cc1 (stereo not given),i,3.2,.,.,-11.9,.,.,.
CC(C)c1ccc(S(=O)(=O)N2CCN(C(=O)c3ccncc3)CC2)cc1,i,-0.9,4.7,-1.9,-12.3,.,.,.
O=C(NCc1ccccc1)c1ccc(Oc2ccc(C(=O)NCc3ccccc3)cc2)cc1,i,0.3,-6.4,2.0,46.8*,21.0,1.3,8.2
COc1ccc(CCN2CC(C(=O)N(C)Cc3ccc(C)o3)CCC2=O)cc1 (stereo not given),i,-1.5,0.5,-0.9,45.3*,32.3,1.4,0.0
Cc1cc(NC(=O)c2cc(C)on2)n(-c2ccccc2)n1,i,-6.2,2.6,-1.9,-0.2,.,.,.
CN(C)CC(C)(C)CNC(C(=O)Nc1ccc(Cl)cc1C(F)(F)F)c1ccccc1 (stereo not given),i,1.6,-4.6,0.7,4.9,.,.,.
CC1CCc2nc(NC(=O)CN3CCN(c4ccccc4)CC3)sc2C1 (stereo not given),i,9.2,14.0,1.0,3.1,.,.,.
C=CCC1(CC=C)CCCN1C(=O)C1CCC(=O)N(CCc2ccc(OC)cc2)C1 (stereo not given),i,0.1,10.5,-0.8,57.4*,39.6,-0.1,7.3
COc1ccc(-c2cn3nc(SCC(=O)NCC4CCCO4)ccc3n2)cc1 (stereo not given),i,16.3,23.8,-0.7,66.7*,38.4,-0.7,-16.6
CC(=O)c1ccc(OCC(=O)N2CCN(S(=O)(=O)c3ccc(C)cc3C)CC2)cc1,i,-0.8,7.1,-2.0,65.2*,28.6,-0.2,9.3
O=C1CC2(CCN(C(=O)C3CC(=O)N(c4ccccc4)C3)CC2)Oc2ccccc21 (stereo not given),i,0.6,1.7,0.2,64.5*,21.5,0.9,6.0
COc1cc(/C=C/c2nc(N)nc(-c3ccccc3O)n2)cc(OC)c1OC,i,25.3,13.0,4.0,10.7,.,.,.
Cc1nc(C)c(-c2nnc(-c3ccccc3Cl)o2)cc1C(=O)NN,i,-0.9,10.9,-0.7,3.6,.,.,.
